Results of several laboratories.
FLT3 D835Y: Receptor-type tyrosine-protein kinase FLT3 (FLT3, Homo sapiens, UniProt P36888, D835Y)
FLT3 D835H: Receptor-type tyrosine-protein kinase FLT3 (FLT3, Homo sapiens, UniProt P36888, D835H)
FLT3: Receptor-type tyrosine-protein kinase FLT3 (FLT3, Homo sapiens, UniProt P36888)
FLT3 N841I: Receptor-type tyrosine-protein kinase FLT3 (FLT3, Homo sapiens, UniProt P36888, N841I)
FLT3 D835V: Receptor-type tyrosine-protein kinase FLT3 (FLT3, Homo sapiens, UniProt P36888, D835V)
FLT3 R834Q: Receptor-type tyrosine-protein kinase FLT3 (FLT3, Homo sapiens, UniProt P36888, R834Q)
FLT3 autoinhibited: Receptor-type tyrosine-protein kinase FLT3, autoinhibited (FLT3, Homo sapiens, UniProt P36888)

| Compound | target | test | setting | remaining binding |
| --- | --- | --- | --- | --- |
| O=C(c1ccc(Nc2ncc(Cl)c(-c3cc4ccccc4s3)n2)cc1)N1CCC(N2CCCC2)CC1 | FLT3 D835Y | binding, competition with immobilised ligand | 1 µM | 3.7% |
| Cc1cnn2ncc(-c3ccnc(N(C)C)n3)c2c1 | FLT3 D835H | binding | 1 µM | 100% |
| O=C(NCCCN1CCOCC1)c1ccc(Nc2ncc(Cl)c(-c3ccc(Cl)s3)n2)cc1 | FLT3 | binding, competition with immobilised ligand | 1 µM | 7.7% |
| CNCc1ccccc1-c1csc([C@H](C)Nc2nc(C)nc3cc(OC)c(OC)cc23)c1 | Receptor-type tyrosine-protein kinase FLT3 (FLT3, Homo sapiens, UniProt P36888, ITD) | cell-free assay, competition with immobilised ligand | 1 µM | 99% |
| CC1CCCN1c1nccc(-c2cnn3ncccc23)n1 (stereo not shown) | Receptor-type tyrosine-protein kinase FLT3 (FLT3, Homo sapiens, UniProt P36888, K663Q) | binding | 1 µM | 100% |
| C=CC(=O)N1CCC(C(=O)NCC(=O)N2CCN(c3nc(-c4cnc(N)nc4C(F)F)nc(N4CCOCC4)n3)CC2)CC1 | FLT3 | binding, competition with immobilised ligand | 1 µM | 91% |
| CCCOc1ccc([C@@H]2[C@@H](C(=O)O)[C@H](c3ccc4c(c3)OCO4)CN2CC(=O)Nc2c(CC)cccc2CC)cc1 | FLT3 N841I | cell-free assay, competition with immobilised ligand | 1 µM | 88% |
| COc1cnc(Nc2cccc(S(N)(=O)=O)c2)nc1N1CCN(c2ccccc2)C(=O)C1 | FLT3 D835V | binding, competition with immobilised ligand | 1 µM | 42% |
| COCCOc1nc(-c2ccc(Cl)nc2)nc2c1CN(C(=O)c1ncn3ccccc13)CC2 | FLT3 D835V | cell-free assay, competition with immobilised ligand | 0.1 µM | 100% |
| Cc1cnc(Nc2ccc(C(=O)N3CCC(N4CCCC4)CC3)cc2)nc1-c1cc2ccccc2s1 | FLT3 D835Y | binding, competition with immobilised ligand | 1 µM | 3.6% |
| COc1ccc2c(O[C@@H]3C[C@H]4C(=O)N[C@]5(C(=O)O)CC5/C=C\CCCCC[C@H](NC(=O)OC5CCCC5)C(=O)N4C3)cc(-c3csc(NC(=O)C(C)C)n3)nc2c1C (stereo partly shown) | FLT3 R834Q | cell-free assay, competition with immobilised ligand | 1 µM | 92% |
| CNC(=O)[C@@H]1CC[C@@H](n2c(-c3ccc4cnccc4c3)nc3ccc(C(=O)NCc4cccc(C(N)=O)c4)cc32)C1 | FLT3 D835V | binding, competition with immobilised ligand | 1 µM | 94% |
| CN(CCCC(F)(F)F)c1nccc(-c2cnn3ncccc23)n1 | FLT3 D835V | binding | 1 µM | 84% |
| COc1ncc2cc3ccccc3nc2c1C#N | FLT3 D835V | cell-free assay, competition with immobilised ligand | 5 µM | 100% |
| N[C@@H]1CCN(c2nccc(-c3cnn4ncccc34)n2)C1 | FLT3 N841I | binding | 1 µM | 79% |
| O=C(c1ccc(Nc2ncc(Cl)c(-c3ccc(Cl)s3)n2)cc1)N1CCC(N2CCCC2)CC1 | FLT3 D835V | binding, competition with immobilised ligand | 1 µM | 1.9% |
| C[C@@H](c1ccc(-n2cnc3c(N)ncnc32)cc1)N1CCc2nn(C)c(Cc3ccccc3)c2C1=O | FLT3 D835Y | binding, competition with immobilised ligand | 0.1 µM | 100% |

| Compound | target | test | setting | remaining binding |
| --- | --- | --- | --- | --- |
| O=C(Nc1c[nH]nc1C(=O)NC1CCNCC1)c1cc(F)cc(F)c1 | FLT3 R834Q | binding, competition with immobilised ligand | 1 µM | 94% |
| CN(C)c1nccc(-c2cnn3ncccc23)n1 | FLT3 autoinhibited | binding | 1 µM | 100% |
| O=C1CCc2cc(Nc3cc(OC4CCOCC4)c([N+](=O)[O-])cc3Cl)ccc2N1 | Receptor-type tyrosine-protein kinase FLT3 (FLT3, Homo sapiens, UniProt P36888, D835V/ITD) | cell-free assay, competition with immobilised ligand | 1 µM | 78% |
| COc1cnc(Nc2cccc(S(N)(=O)=O)c2)nc1N1CCN(c2ccccc2)CC1 | FLT3 D835Y | binding, competition with immobilised ligand | 1 µM | 61% |
| O=C(c1ccc(Nc2nccc(-c3cc4ccccc4s3)n2)cc1)N1CCC(N2CCCC2)CC1 | FLT3 | binding, competition with immobilised ligand | 1 µM | 44% |
| CN1CCN(c2ccc(Nc3nccc(-c4cccc([N+](=O)[O-])c4)n3)cc2C(F)(F)F)CC1 | FLT3 N841I | binding | 10 µM | 0.05% |
| O=C(NCCCN1CCOCC1)c1ccc(Nc2nccc(-c3cc4ccccc4s3)n2)cc1 | FLT3 D835V | binding, competition with immobilised ligand | 1 µM | 3.4% |
| CN1CCN(c2ccc(Nc3nccc(-c4ccccc4)n3)cc2C(F)(F)F)CC1 | FLT3 D835V | binding | 10 µM | 0% |
| O=C(NCC1CCOCC1)c1n[nH]cc1NC(=O)c1c(F)cccc1F | FLT3 D835V | binding, competition with immobilised ligand | 1 µM | 100% |
| Cc1cc(-n2nc(Cc3cc(F)cc(C(F)(F)F)c3)nc2C)ccc1C(N)=O | FLT3 | cell-free assay, competition with immobilised ligand | 1 µM | 100% |
| COc1ccnn2ncc(-c3ccnc(N(C)C)n3)c12 | FLT3 autoinhibited | binding | 1 µM | 78% |
| CCN1CCN(Cc2ccc(C(=O)Nc3ccc(C)c(Oc4ccc5c(c4)CC(=O)N5)c3)cc2C(F)(F)F)CC1 | FLT3 D835H | binding, competition with immobilised ligand | 1 µM | 100% |
| C[C@H]1CCN(c2nccc(-c3cnn4ncccc34)n2)C1 | FLT3 R834Q | binding | 1 µM | 71% |
| C[C@@H]1CN(c2cc(-c3nn(C)c4ccc(OC5(C)CC5)cc34)ncn2)C[C@H](C)O1 | FLT3 autoinhibited | cell-free assay, competition with immobilised ligand | 1 µM | 77% |
| Nc1ncc2c(n1)-c1c([nH]c3ccc(C#CC4CC4)cc13)CCCC2 | FLT3 D835Y | binding, competition with immobilised ligand | 1 µM | 89% |
| CS(=O)(=O)N1CCCC(NC(=O)[C@H](CCC2CCCCC2)NC(=O)c2ccc(CNC(=O)c3cnc4ccccn34)cc2)C1 (stereo partly shown) | FLT3 autoinhibited | cell-free assay, competition with immobilised ligand | 0.1 µM | 93% |
| c1cncc(-c2cccc(Nc3nccc(NC4CCCCC4)n3)c2)c1 | FLT3 autoinhibited | binding, competition with immobilised ligand | 10 µM | 3.6% |
